Data: ChEMBL document CHEMBL4184151, “In-cell production of a genetically-encoded library based on the θ-defensin RTD-1 using a bacterial expression system” (Bioorg Med Chem, 2018)
Residues, ends and D or L forms follow the SMILES beside them.

Tests used:
Lethal factor [1] = biological target: T1, Lethal factor (Bacillus anthracis, UniProt P15917); test: Inhibition of Bacillus anthracis lethal factor protease using substrate containing CyPet and YPet linked by RRKKVYPYPMEGTIA sequence preincubated for 30 mins followed by substrate addition measured every 2 mins for 3 hrs by FRET assay
T1 sequence (P15917 whole entry): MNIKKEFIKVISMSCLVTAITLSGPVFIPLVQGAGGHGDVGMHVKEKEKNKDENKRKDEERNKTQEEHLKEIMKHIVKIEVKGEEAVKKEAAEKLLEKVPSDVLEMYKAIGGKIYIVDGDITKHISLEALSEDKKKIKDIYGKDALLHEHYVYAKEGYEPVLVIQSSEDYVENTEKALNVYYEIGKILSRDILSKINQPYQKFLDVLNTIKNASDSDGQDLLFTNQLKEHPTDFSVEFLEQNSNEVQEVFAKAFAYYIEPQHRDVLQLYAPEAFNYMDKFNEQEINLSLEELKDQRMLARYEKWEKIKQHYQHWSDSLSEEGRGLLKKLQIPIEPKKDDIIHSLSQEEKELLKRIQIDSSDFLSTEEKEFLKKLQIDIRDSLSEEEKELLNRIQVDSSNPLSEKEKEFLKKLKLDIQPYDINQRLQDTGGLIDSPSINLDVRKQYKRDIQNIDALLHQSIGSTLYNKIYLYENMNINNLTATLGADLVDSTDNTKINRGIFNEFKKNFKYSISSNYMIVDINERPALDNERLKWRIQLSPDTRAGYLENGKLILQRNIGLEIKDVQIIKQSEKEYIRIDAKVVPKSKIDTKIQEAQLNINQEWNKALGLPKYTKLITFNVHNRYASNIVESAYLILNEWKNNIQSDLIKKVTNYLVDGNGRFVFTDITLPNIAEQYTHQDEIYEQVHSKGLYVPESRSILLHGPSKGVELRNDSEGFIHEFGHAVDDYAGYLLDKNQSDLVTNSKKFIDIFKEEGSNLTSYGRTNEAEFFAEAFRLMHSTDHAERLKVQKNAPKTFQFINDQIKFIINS
How it was run: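 Purified LF (50 nM) in pH 7.2 buffer (10 μM CaCl2, 10 μM MgCl2, 20 μM ZnCl2, 20 mM sodium phosphate, 100 mM NaCl) preincubated at room temperature with inhibitor (1 nM–10 μM). FRET substrate added to 10 nM final. Read at 405 nm excitation, 535 nm intensity ratio It/I0. Initial velocities were normalised to uninhibited LF, and IC50 came from a variable-slope log(inhibitor)–response fit.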

Lethal factor [2] = biological target: T1, Lethal factor; test: Non-competitive inhibition of Bacillus anthracis lethal factor protease using substrate containing CyPet and YPet linked by RRKKVYPYPMEGTIA sequence preincubated for 30 mins followed by substrate addition measured every 2 mins for 3 hrs by FRET assay
How it was run: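 Ki was derived from the IC50 with the non-competitive tight-binding relation Ki = IC50 − E0/2, where E0 is the enzyme concentration (50 nM LF). The IC50 comes from the FRET assay: pH 7.2 Ca/Mg/Zn phosphate–NaCl buffer, inhibitor 1 nM–10 μM, 10 nM substrate, 405 nm excitation, 535 nm read, initial velocities fitted to a variable-slope curve.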

Structure (SMILES) | IC50 (Lethal factor [1]) | Ki (Lethal factor [2])
CC[C@H](C)[C@H](NC(=O)[C@H](CS)NC(=O)[C@H](CCCNC(=N)N)NC(=O)[C@H](CS)NC(=O)[C@@H](NC(=O)CNC(=O)[C@H](Cc1cnc[nH]1)NC(=O)[C@H](CC(C)C)NC(=O)[C@H](CS)NC(=O)[C@H](C)NC(=O)[C@H](CS)NC(=O)[C@H](CCCNC(=N)N)NC(=O)[C@H](CS)NC(=O)[C@H](Cc1ccccc1)NC(=O)CN)C(C)C)C(=O)N[C@@H](CS)C(=O)N[C@H](C(=O)N[C@@H](CCCNC(=N)N)C(=O)O)[C@@H](C)O (H-GFCRCACLHGVCRCICTR-OH) | 971 nM | 946 nM
CC[C@H](C)[C@H](NC(=O)[C@H](CS)NC(=O)[C@H](CC(=O)O)NC(=O)[C@H](CS)NC(=O)[C@H](CO)NC(=O)[C@H](CO)NC(=O)[C@H](CCCNC(=N)N)NC(=O)CNC(=O)[C@H](CS)NC(=O)[C@H](Cc1ccccc1)NC(=O)[C@H](CS)NC(=O)[C@H](CCCNC(=N)N)NC(=O)[C@H](CS)NC(=O)[C@H](Cc1ccccc1)NC(=O)CN)C(=O)N[C@@H](CS)C(=O)N[C@H](C(=O)N[C@@H](CCCNC(=N)N)C(=O)O)[C@@H](C)O (H-GFCRCFCGRSSCDCICTR-OH) | 1200 nM | 1170 nM
CC[C@H](C)[C@H](NC(=O)[C@H](CS)NC(=O)[C@H](CCCNC(=N)N)NC(=O)[C@H](CS)NC(=O)[C@@H](NC(=O)CNC(=O)[C@H](CCCNC(=N)N)NC(=O)[C@H](CCCNC(=N)N)NC(=O)[C@H](CS)NC(=O)[C@H](CC(C)C)NC(=O)[C@H](CS)NC(=O)[C@H](CCCNC(=N)N)NC(=O)[C@H](CS)NC(=O)[C@H](Cc1ccccc1)NC(=O)CN)C(C)C)C(=O)N[C@@H](CS)C(=O)N[C@H](C(=O)N[C@@H](CCCNC(=N)N)C(=O)O)[C@@H](C)O (H-GFCRCLCRRGVCRCICTR-OH) | 406 nM | 381 nM
CC[C@H](C)[C@H](NC(=O)[C@H](CS)NC(=O)[C@H](Cc1c[nH]c2ccccc12)NC(=O)[C@H](CS)NC(=O)CNC(=O)[C@H](Cc1ccc(O)cc1)NC(=O)[C@H](CCCNC(=N)N)NC(=O)[C@H](CO)NC(=O)[C@H](CS)NC(=O)[C@@H]1CCCN1C(=O)[C@H](CS)NC(=O)[C@H](CCCNC(=N)N)NC(=O)[C@H](CS)NC(=O)[C@H](Cc1ccccc1)NC(=O)CN)C(=O)N[C@@H](CS)C(=O)N[C@H](C(=O)N[C@@H](CCCNC(=N)N)C(=O)O)[C@@H](C)O (H-GFCRCPCSRYGCWCICTR-OH) | 971 nM | 946 nM
